Starred links: 1 amine or outer side, 2 acyl side, 3 side chain; linkers in the order of their positions; H or OH if unused. Residues, ends and D or L forms follow the SMILES beside them. *: point of attachment. NH(4-MeO-phenyl) = COc1ccc(N*)cc1; X1 = c1ccc2c(N3CCN(*)CC3)nsc2c1; NH(3-MeOPh) = COc1cccc(N*)c1; X4 = COc1cccc(NC(=S)*)c1; X5 = COc1ccccc1NC(=S)*; Boc = CC(C)(C)OC(=O)*; CO = O=C([*:1])[*:2]
How the values were obtained:
[1] = test system: Fusarium oxysporum; assay: Antifungal activity against Fusarium oxysporum at 50 ug/mL incubated for 3 days by agar well diffusion method; assay type: functional; details: 72 h, read-out: IZ
Summary of the method: (§1)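 Fungal growth inhibition measured by agar well diffusion, with bavistin as the reference. Records the mean inhibition-zone diameter (mm) around each well.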

[2] = Antiglycation activity using bovine serum albumin incubated at 37 degC for 7 days by spectrofluorimetry; assay type: physicochemical
Summary of the method: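 Glycation of bovine serum albumin, with rutin as the reference standard. IC50 values are averages of triplicate runs.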

[3] = molecular target: Urease (Canavalia ensiformis, UniProt P07374); assay: Inhibition of jack bean urease assessed as reduction in ammonia production incubated at 30 degC for 15 mins by indophenol method
Sequence of Urease (P07374 whole entry): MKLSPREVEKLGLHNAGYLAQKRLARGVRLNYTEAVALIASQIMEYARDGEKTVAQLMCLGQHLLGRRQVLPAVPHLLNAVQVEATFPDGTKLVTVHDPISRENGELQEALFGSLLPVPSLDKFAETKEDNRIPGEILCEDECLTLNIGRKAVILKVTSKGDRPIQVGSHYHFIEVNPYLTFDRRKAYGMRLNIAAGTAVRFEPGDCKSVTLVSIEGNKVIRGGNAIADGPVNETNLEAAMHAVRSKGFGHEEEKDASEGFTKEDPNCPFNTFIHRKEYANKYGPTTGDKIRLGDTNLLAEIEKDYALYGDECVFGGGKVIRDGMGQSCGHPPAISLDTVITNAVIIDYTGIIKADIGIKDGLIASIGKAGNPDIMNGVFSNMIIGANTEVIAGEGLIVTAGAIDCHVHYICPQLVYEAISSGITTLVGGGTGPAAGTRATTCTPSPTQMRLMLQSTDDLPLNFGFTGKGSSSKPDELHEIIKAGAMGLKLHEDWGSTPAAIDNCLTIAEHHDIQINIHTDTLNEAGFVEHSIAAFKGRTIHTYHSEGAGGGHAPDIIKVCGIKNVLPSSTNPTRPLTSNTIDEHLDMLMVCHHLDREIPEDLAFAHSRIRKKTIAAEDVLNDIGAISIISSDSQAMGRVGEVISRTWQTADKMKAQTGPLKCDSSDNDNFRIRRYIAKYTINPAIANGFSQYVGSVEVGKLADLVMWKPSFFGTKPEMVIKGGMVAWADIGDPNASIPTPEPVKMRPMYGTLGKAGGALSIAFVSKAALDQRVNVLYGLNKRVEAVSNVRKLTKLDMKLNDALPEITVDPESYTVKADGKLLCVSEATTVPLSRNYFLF
Summary of the method: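 Inhibition of jack bean urease, with thiourea as the reference standard. IC50 values are the average of triplicate runs.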

[4] = Inhibition of sheep stomach parietal cells gastric H+/K+-ATPase activity assessed as reduction in inorganic phosphorus production by Fiske Subbarow's method; assay type: tissue-based, Ovis aries
Summary of the method: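 Inhibition of purified H+/K+-ATPase, with omeprazole as the reference. IC50 is the mean of triplicate runs.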

[5] = test system: Escherichia coli; assay: Antibacterial activity against Escherichia coli at 50 ug/mL incubated for 24 hrs by agar well diffusion method; assay type: functional; details: read-out: IZ
Summary of the method: (§2)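 Agar well diffusion against the bacterial isolate, with streptomycin as the reference drug. Read-out is the average diameter (mm) of the growth-inhibition zone around the well.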

[6] = test system: Xanthomonas oryzae; assay: Antibacterial activity against Xanthomonas oryzae at 50 ug/mL incubated for 24 hrs by agar well diffusion method; assay type: functional; details: read-out: IZ
[7] = test system: Staphylococcus; assay: Antibacterial activity against Coagulase positive Staphylococcus at 50 ug/mL incubated for 24 hrs by agar well diffusion method; assay type: functional; details: read-out: IZ; summary of the method: as §2
[8] = test system: Aspergillus flavus; assay: Antifungal activity against Aspergillus flavus at 50 ug/mL incubated for 3 days by agar well diffusion method; assay type: functional; details: 72 h, read-out: IZ; summary of the method: as §1
[9] = test system: Aspergillus niger; assay: Antifungal activity against Aspergillus niger at 50 ug/mL incubated for 3 days by agar well diffusion method; assay type: functional; details: 72 h, read-out: IZ; summary of the method: as §1
[10] = test system: Fusarium verticillioides; assay: Antifungal activity against Fusarium moniliforme at 50 ug/mL incubated for 3 days by agar well diffusion method; assay type: functional; details: 72 h, read-out: IZ; summary of the method: as §1

Row | SMILES | zone of inhibition at 50 µg/mL [1] | IC50 [2] | IC50 [3] | IC50 [4] | zone of inhibition at 50 µg/mL [5] | zone of inhibition at 50 µg/mL [6] | zone of inhibition at 50 µg/mL [7] | zone of inhibition at 50 µg/mL [8] | zone of inhibition at 50 µg/mL [9] | zone of inhibition at 50 µg/mL [10] | IC50 ([4]; read-out: IC50)
1 | CC(C)[C@H](NC(=O)CNC(=O)[C@H](Cc1ccccc1)NC(=O)CNC(=O)OC(C)(C)C)C(=O)N1CCC[C@H]1C(=O)N1CCN(c2nsc3ccccc23)CC1 (Boc-GFGVP-X1) | 7 mm | 235 µM | 255 µM | Not Active | 8 mm | 7 mm | 6 mm | 7 mm | 6 mm | 7 mm | 
2 | COc1cccc(NC(=S)NCC(=O)N[C@@H](Cc2ccccc2)C(=O)NCC(=O)N[C@H](C(=O)N2CCC[C@H]2C(=O)N2CCN(c3nsc4ccccc34)CC2)C(C)C)c1 (X4-GFGVP-X1) | 23 mm | 20 µM | 19 µM |  | 21 mm | 19 mm | 20 mm | 23 mm | 24 mm | 24 mm | 38 µM
3 | COc1cccc(NC(=S)NCC(=O)N[C@H](C(=O)NCC(=O)N[C@H](C(=O)N2CCC[C@H]2C(=O)N2CCN(c3nsc4ccccc34)CC2)C(C)C)C(C)C)c1 (X4-GVGVP-X1) | 19 mm | 23 µM | 23 µM |  | 17 mm | 16 mm | 18 mm | 18 mm | 16 mm | 19 mm | 36 µM
4 | COc1ccccc1NC(=S)NCC(=O)N[C@@H](Cc1ccccc1)C(=O)NCC(=O)N[C@H](C(=O)N1CCC[C@H]1C(=O)N1CCN(c2nsc3ccccc23)CC1)C(C)C (X5-GFGVP-X1) | 24 mm | 19 µM | 18 µM |  | 24 mm | 22 mm | 24 mm | 25 mm | 24 mm | 26 mm | 46 µM
5 | COc1ccccc1NC(=S)NCC(=O)N[C@H](C(=O)NCC(=O)N[C@H](C(=O)N1CCC[C@H]1C(=O)N1CCN(c2nsc3ccccc23)CC1)C(C)C)C(C)C (X5-GVGVP-X1) | 22 mm | 20 µM | 20 µM |  | 21 mm | 19 mm | 20 mm | 22 mm | 20 mm | 23 mm | 40 µM
6 | COc1cccc(NC(=O)NCC(=O)N[C@@H](Cc2ccccc2)C(=O)NCC(=O)N[C@H](C(=O)N2CCC[C@H]2C(=O)N2CCN(c3nsc4ccccc34)CC2)C(C)C)c1 ({NH(3-MeOPh)-CO}-GFGVP-X1) | 22 mm | 23 µM | 23 µM |  | 19 mm | 18 mm | 20 mm | 21 mm | 20 mm | 22 mm | 48 µM
7 | COc1cccc(NC(=O)NCC(=O)N[C@H](C(=O)NCC(=O)N[C@H](C(=O)N2CCC[C@H]2C(=O)N2CCN(c3nsc4ccccc34)CC2)C(C)C)C(C)C)c1 ({NH(3-MeOPh)-CO}-GVGVP-X1) | 18 mm | 25 µM | 25 µM |  | 15 mm | 13 mm | 14 mm | 17 mm | 15 mm | 18 mm | 38 µM
8 | COc1ccc(NC(=O)NCC(=O)N[C@@H](Cc2ccccc2)C(=O)NCC(=O)N[C@H](C(=O)N2CCC[C@H]2C(=O)N2CCN(c3nsc4ccccc34)CC2)C(C)C)cc1 ({NH(4-MeO-phenyl)-CO}-GFGVP-X1) | 27 mm | 19 µM | 17 µM |  | 26 mm | 23 mm | 26 mm | 28 mm | 28 mm | 29 mm | 38 µM

Reference: ChEMBL document CHEMBL3352339, “Implications of N-capped urea/thiourea and C-capped 3-(1-piperazinyl)-1,2-benzisothiazole with bridging Gly-Val/Phe-Gly-Val-Pro as therapeutic targets” (Eur J Med Chem, 2014)
